According to ChEMBL document CHEMBL4043094, “Azobenzene-containing photoswitchable proteasome inhibitors with selective activity and cellular toxicity” (Bioorg Med Chem, 2017):

What was measured:
[1] = Inhibition of chymotrypsin-like activity of 20S proteasome in rabbit 20S proteasome pre-incubated for 10 mins before Suc-Leu-Leu-Val-Tyr-AMC substrate addition and measured after 2 hrs by fluorescence assay; parameters: species or system Oryctolagus cuniculus
Outline: (§1)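 IC50 (nM) was determined for each compound twice: in its non-irradiated form and again after light irradiation.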

[2] = Inhibition of caspase-like activity of 20S proteasome in rabbit 20S proteasome pre-incubated for 10 mins before Suc-Leu-Leu-Val-Tyr-AMC substrate addition and measured after 2 hrs by fluorescence assay; parameters: species or system Oryctolagus cuniculus; outline: as §1
HCT-116 = test: Cytotoxicity against human HCT116 cells incubated for 48 hrs by 7AAD dye based flow cytometry; format: functional; settings: HCT-116, 48 h, read-out: LD50 (the source's name)
Outline: (§2)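 Apoptosis dose-response over 48 h treatment. Each inhibitor was tested in two forms: the thermally adapted trans state and the cis photostationary state.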

MDA-MB-468 = test: Cytotoxicity against human MDA-MB-468 cells incubated for 48 hrs by 7AAD dye based flow cytometry; format: functional; settings: MDA-MB-468, 48 h, read-out: LD50 (the source's name); outline: as §2
MCF-10A = test: Cytotoxicity against human MCF10A cells at 5000 nM incubated for 48 hrs by 7AAD dye based flow cytometry; format: cell-based; settings: 5 µM
[3] = Stability in DMSO; format: physicochemical
[4] = Cytotoxicity against human MCF10A cells incubated for 48 hrs by 7AAD dye based flow cytometry; format: cell-based, MCF-10A; settings: read-out: LD50

IC50 [1] [nM] | IC50 [2] [nM] | Structure (SMILES) | CC50 (HCT-116) [nM] | CC50 (MDA-MB-468) [nM] | Activity (MCF-10A) | Stability [3] [h] | CC50 at 48 h [4] [nM]
10 | 107 | CC(C)C[C@H](NC(=O)[C@H](Cc1ccc(/N=N/c2ccccc2)cc1)NC(=O)OC(C)(C)C)B1OC2C[C@@H]3C[C@@H](C3(C)C)[C@]2(C)O1 (stereo not given in full) | – | – | – | – | –
5 | 76 | CC(C)C[C@H](NC(=O)[C@H](Cc1ccccc1)NC(=O)c1cnccn1)B(O)O [BORTEZOMIB] | – | – | – | – | –
41 | 214 | Cc1cc(C)cc(/N=N\c2ccc(C[C@H](NC(=O)OC(C)(C)C)C(=O)N[C@@H](CC(C)C)B3OC4C[C@@H]5C[C@@H](C5(C)C)[C@]4(C)O3)cc2)c1 (stereo not given in full) | – | – | – | – | –
12 | 110 | CC(C)C[C@H](NC(=O)[C@H](Cc1ccc(/N=N\c2ccccc2)cc1)NC(=O)OC(C)(C)C)B1OC2C[C@@H]3C[C@@H](C3(C)C)[C@]2(C)O1 (stereo not given in full) | – | – | – | – | –
29 | 727 | CC(C)C[C@H](NC(=O)[C@@H](NC(=O)c1cccc(/N=N\c2ccc(-c3ccccc3)cc2)c1)[C@@H](C)O)B1OC2C[C@@H]3C[C@@H](C3(C)C)[C@]2(C)O1 (stereo not given in full) | – | – | – | – | –
249 | 1630 | Cc1cc(C)cc(/N=N\c2cccc(C(=O)N[C@H](C(=O)N[C@@H](CC(C)C)B3OC4C[C@@H]5C[C@@H](C5(C)C)[C@]4(C)O3)[C@@H](C)O)c2)c1 (stereo not given in full) | – | – | – | – | –
84 | 759 | CC(C)C[C@H](NC(=O)[C@@H](NC(=O)c1cccc(/N=N\c2ccccc2)c1)[C@@H](C)O)B1OC2C[C@@H]3C[C@@H](C3(C)C)[C@]2(C)O1 (stereo not given in full) | – | – | – | – | –

Further lines, the compound ahead of its results:

Structure (SMILES) | IC50 [1] [nM] | IC50 [2] [nM] | CC50 (HCT-116) [nM] | CC50 (MDA-MB-468) [nM] | Activity (MCF-10A) | Stability [3] [h] | CC50 at 48 h [4] [nM]
CC(C)C[C@H](NC(=O)[C@@H](NC(=O)c1cccc(-c2ccccc2)n1)[C@@H](C)O)B(O)O [DELANZOMIB] | 10 | 59 | – | – | – | – | –
CC(C)C[C@H](NC(=O)[C@@H](NC(=O)c1cccc(/N=N/c2ccc(-c3ccccc3)cc2)c1)[C@@H](C)O)B1OC2C[C@@H]3C[C@@H](C3(C)C)[C@]2(C)O1 (stereo not given in full) | 22 | 498 | – | – | – | – | –
Cc1cc(C)cc(/N=N/c2ccc(C[C@H](NC(=O)OC(C)(C)C)C(=O)N[C@@H](CC(C)C)B3OC4C[C@@H]5C[C@@H](C5(C)C)[C@]4(C)O3)cc2)c1 (stereo not given in full) | 53 | 211 | – | – | – | – | –
CC(C)C[C@H](NC(=O)[C@H](Cc1ccc(/N=N/c2ccc(-c3ccccc3)cc2)cc1)NC(=O)OC(C)(C)C)B1OC2C[C@@H]3C[C@@H](C3(C)C)[C@]2(C)O1 (stereo not given in full) | 11 | 460 | 1030 | 246 | Non-Toxic | – | –
CC(C)C[C@H](NC(=O)[C@@H](NC(=O)c1cccc(/N=N/c2ccccc2)c1)[C@@H](C)O)B1OC2C[C@@H]3C[C@@H](C3(C)C)[C@]2(C)O1 (stereo not given in full) | 17 | 868 | – | – | – | – | –
Cc1cc(C)cc(/N=N/c2cccc(C(=O)N[C@H](C(=O)N[C@@H](CC(C)C)B3OC4C[C@@H]5C[C@@H](C5(C)C)[C@]4(C)O3)[C@@H](C)O)c2)c1 (stereo not given in full) | 55 | 1620 | – | – | – | – | –
CC(C)C[C@H](NC(=O)[C@H](Cc1ccc(/N=N\c2ccc(-c3ccccc3)cc2)cc1)NC(=O)OC(C)(C)C)B1OC2C[C@@H]3C[C@@H](C3(C)C)[C@]2(C)O1 (stereo not given in full) | 54 | 303 | 212 | 144 | – | > 48 | 683
